The target of data set [1] is T1, Monoglyceride lipase (Rattus norvegicus) (UniProt Q8R431).
T1 sequence (whole entry): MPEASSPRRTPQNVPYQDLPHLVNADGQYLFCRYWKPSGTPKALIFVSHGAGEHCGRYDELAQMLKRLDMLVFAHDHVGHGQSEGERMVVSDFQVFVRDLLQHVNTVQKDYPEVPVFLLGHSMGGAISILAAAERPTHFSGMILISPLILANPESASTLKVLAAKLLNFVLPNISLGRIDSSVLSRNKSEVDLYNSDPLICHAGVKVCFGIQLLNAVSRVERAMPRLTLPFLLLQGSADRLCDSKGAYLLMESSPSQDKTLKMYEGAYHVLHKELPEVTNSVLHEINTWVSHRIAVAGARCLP
Description: Binding affinity to rat MAGL assessed as dissociation rate constant by SPR analysis. Put shortly: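 Human or rat MAGL was immobilized by amine coupling without ethanolamine quenching. Runs were done at 18 °C in 10 mM HEPES, 150 mM NaCl, 0.05% P20, 50 µM EDTA, pH 7.4, with 1% DMSO. Single-cycle kinetics used five concentrations, top 1 µM in 2-fold steps, at 30 µL/min, giving kon, koff and Kd.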

The subject of data set [2] is Mus musculus. In words: Upregulation of brain 2-AG level in mouse at 30 mg/kg, ip measured after 8 to 24 hrs. Type of data set: functional, organism-based. Particulars: time 8-24 hrs. Put shortly:
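Male-unspecified mice received a single i.p. dose of 30 mg/kg. The vehicle was NaCl/DMSO/TW80 (80/10/10): the drug was dissolved in equal parts DMSO and TW80, then diluted with 8 parts normal saline. Brain 2-AG levels were followed over 24 h after dosing and measured by LC/MS in brain extracts.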

The target of data set [3] is T2, Monoacylglycerol lipase ABHD6 (Mus musculus) (UniProt Q8R2Y0).
T2 sequence (whole entry): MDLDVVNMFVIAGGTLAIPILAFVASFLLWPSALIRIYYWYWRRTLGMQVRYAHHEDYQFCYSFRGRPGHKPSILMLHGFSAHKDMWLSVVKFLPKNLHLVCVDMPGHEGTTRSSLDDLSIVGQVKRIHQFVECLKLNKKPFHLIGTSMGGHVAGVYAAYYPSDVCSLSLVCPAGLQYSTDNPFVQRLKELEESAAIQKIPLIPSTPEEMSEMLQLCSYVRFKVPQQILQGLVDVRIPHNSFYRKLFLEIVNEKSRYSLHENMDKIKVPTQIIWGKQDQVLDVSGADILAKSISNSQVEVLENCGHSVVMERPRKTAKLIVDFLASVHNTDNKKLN
Description: Inhibition of ABHD6 in mouse brain lysates at 10 uM by ABPP assay. The format is subcellular. Put shortly:
(§1)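 Gel-based activity-based protein profiling of hydrolases, with the inhibitor at 10 µM.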

The subject of data set [4] is Mus musculus. Description: Antiinflammatory activity in LPS-induced CD-1 mouse neuroinflammation model assessed as decrease in brain LCN2 mRNA expression at 30 mg/kg, ip measured after 6 hrs by qRT-PCR analysis. Type of data set: functional, organism-based. In short, it runs like this:
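CD-1 mice received NaCl + vehicle, LPS (5 mg/kg) + vehicle, or LPS + inhibitor at 30 mg/kg i.p. The vehicle was NaCl/DMSO/Tween 80, 80/10/10. Mice were killed 6 h after compound dosing. LCN2 and IL1b mRNA in cortical brain lysates were quantified by droplet digital qRT-PCR.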
A general note: Real-time PCR tracks product formation cycle by cycle.

Data set [5] concerns the target T3, Monoglyceride lipase (Mus musculus) (UniProt O35678).
T3 sequence (whole entry): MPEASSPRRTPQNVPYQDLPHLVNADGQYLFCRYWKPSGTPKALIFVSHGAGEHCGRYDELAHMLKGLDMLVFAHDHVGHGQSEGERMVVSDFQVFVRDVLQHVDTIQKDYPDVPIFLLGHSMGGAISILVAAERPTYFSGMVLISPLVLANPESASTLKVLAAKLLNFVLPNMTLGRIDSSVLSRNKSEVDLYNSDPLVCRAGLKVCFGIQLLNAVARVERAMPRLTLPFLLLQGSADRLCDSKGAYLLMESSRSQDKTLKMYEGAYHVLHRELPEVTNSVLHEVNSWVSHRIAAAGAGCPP
In words: In vivo receptor occupancy at MAGL receptor in mouse at 30 mg/kg, ip measured after 8 hrs. Type of data set: functional, organism-based. In short, it runs like this: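 Mice dosed 30 mg/kg i.p. in NaCl/DMSO/TW80 (80/10/10). Brain proteome was prepared at set time points over 24 h and MAGL occupancy read by activity-based protein profiling.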

The species named for data set [6] is Mus musculus. In words: Inhibition of DAGL in mouse brain lysates at 10 uM by ABPP assay. Type of data set: subcellular. Put shortly: as §1
A short description of data set [7]: Tmax in Wistar rat at 10 mg/kg, ip measured […] by LC-MS/MS analysis. Particulars: in vivo. The format is ADME, organism-based. Put shortly: (§2)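 Male Wistar rats, single dose. i.v. in NMP/0.9% NaCl 30:70; p.o. and i.p. in NMP/HPMC/diisooctyl sulfosuccinate 10:90; 3 per i.v./p.o. group, 6 i.p. K2EDTA plasma sampled 0.083–7 h, plus 24 h for i.v./p.o.; brain and CSF at 1, 2, 7 h (i.p. only). LC-MS/MS, noncompartmental analysis.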

Data set [8] can be described thus: Half-life in Wistar rat at 10 mg/kg, ip […] by LC-MS/MS analysis. The format is ADME, organism-based. Particulars: in vivo. Put shortly:
as §2

Data set [9] is described as follows: Ratio of drug concentration in Wistar rat brain to plasma at 10 mg/kg, ip measured upto 7 hrs by LC-MS/MS analysis. Type of data set: ADME, organism-based. Put shortly:
as §2

Data set [10] can be described thus: Average drug concentration in mouse plasma at 30 mg/kg, ip measured after 4 hrs. Type of data set: ADME, organism-based. Particulars: in vivo. Put shortly: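 Mice received 3, 10 or 30 mg/kg i.p. The compound was dissolved in DMSO/Tween 80 (1:1) and diluted with 8 parts saline (NaCl/DMSO/TW80 80/10/10). Plasma was taken 4 h after injection and average concentrations reported.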

Data set [11] can be described thus: Brain-polar-lipids/water distribution coefficient, LIMBA logD brain of the compound at pH 7.4 incubated for 8 hrs by LIMBA.
Data set [12] is described as follows: Free fraction in human plasma incubated for 5 hrs by equilibrium dialysis based LC-MS/MS analysis. Type of data set: ADME, cell-free. Put shortly: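 Equilibrium dialysis across a 12–14 kDa cutoff membrane in a Teflon 96-well device. Pooled frozen plasma is adjusted to pH 7.4 and spiked at 1000 nM initial total, against Soerensen buffer pH 7.4. Incubation is 5 h at 37 °C, 5% CO2, with diazepam control in each well. %fu = 100 × buffer/matrix concentration after dialysis; recovery accepted at 80–120%.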
(In general: In equilibrium dialysis only unbound substance equilibrates across the membrane.)

The target in another data set is T4, Monoglyceride lipase (Mus musculus, UniProt O35678).
T4 sequence (O35678 whole entry): T3 sequence (whole entry)
In words: Inhibition of mouse MAGL using native substrate by Rapidfire MS assay.

Data set [13] in a line: Tmax in Wistar rat at 5 mg/kg, po measured upto 24 hrs by LC-MS/MS analysis. The format is ADME, organism-based. The following applies: in vivo. In short, it runs like this: as §2
Data set [14] can be described thus: Average drug concentration in mouse plasma at 30 mg/kg, ip measured after 16 hrs. The format is ADME, organism-based. Particulars: in vivo. Put shortly: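 In a time course, mice were injected i.p. with 30 mg/kg in NaCl/DMSO/Tween 80 (80/10/10). Average plasma levels were determined at the stated time points over 24 h.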
A short description of data set [15]: Clearance in human hepatocytes assessed per 10 million cells. Type of data set: ADME, cell-based, Hepatocyte. The following applies: read-out: CLH.
A short description of data set [16]: Clearance in mouse hepatocytes assessed per 10 million cells. Type of data set: ADME, cell-based, Hepatocyte. Particulars: read-out: CLH.
The next data set deals with CYP3A4 (Homo sapiens, UniProt P08684). Description: Inhibition of CYP3A4 (unknown origin) at 10 uM relative to control. The format is ADME.

Each structure is given as a SMILES string. Calls of active or inactive are those of the source.

Usually inhibition stands for the relative decrease from the control value, in per cent. By Tmax is commonly meant the time from dosing to the highest level. A word on the half-life: it is the time needed for the level to fall by half in the phase considered. A low value points to fast loss. Usually Kp stands for the ratio of the level in a tissue or fluid to that in plasma or blood. Usually fraction unbound stands for the share of the substance not bound to proteins or other matrix. Low readings indicate little free substance, high ones much free substance. What is called IC50 is the point on the concentration scale where inhibition reaches its midpoint. The low end stands for greater potency, the high end for weaker potency.

Sequence of CYP3A4 (P08684 whole entry): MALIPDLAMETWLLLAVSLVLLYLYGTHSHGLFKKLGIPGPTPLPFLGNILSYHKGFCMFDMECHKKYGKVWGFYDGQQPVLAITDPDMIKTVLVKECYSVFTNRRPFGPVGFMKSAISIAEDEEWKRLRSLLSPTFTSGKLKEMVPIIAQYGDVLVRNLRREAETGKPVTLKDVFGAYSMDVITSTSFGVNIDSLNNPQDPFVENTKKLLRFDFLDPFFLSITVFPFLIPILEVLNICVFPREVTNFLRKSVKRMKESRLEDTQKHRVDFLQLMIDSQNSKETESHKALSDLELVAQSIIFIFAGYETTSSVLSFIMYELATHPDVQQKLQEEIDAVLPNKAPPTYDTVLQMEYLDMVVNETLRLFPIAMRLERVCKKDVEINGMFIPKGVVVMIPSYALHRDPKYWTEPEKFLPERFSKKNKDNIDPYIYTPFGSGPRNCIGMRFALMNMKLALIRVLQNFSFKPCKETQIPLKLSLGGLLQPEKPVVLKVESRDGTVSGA

Consider `O=C1CO[C@H]2CCN(C(=O)N3CCC(Cc4ccc(C(F)(F)F)cc4)CC3)C[C@H]2N1` [listing 1 of 2 here], for which the K in data set [1] is 16.8 10^-3/s. Besides, the outcome in the data set on Mus musculus [2] was inactive. For the same molecule, the inhibition entry (in data set [3]; in the data set listed under Mus musculus [6]) was “inactive” throughout. Moreover, the outcome with Mus musculus [4] was Active. For the same molecule, in [5], the Activity was determined as 92%.
On to `O=C1CO[C@H]2CCN(C(=O)N3CCC(Cc4ccc(C(F)(F)F)cc4)CC3)C[C@H]2N1` [listing 2 of 2 here], for which the time of peak concentration (Tmax) turned out to be 0.25 h in data set [7] and 6 h in [13]. In addition, in [8], the half-life was 2.7 h. Moreover, the Kp at 7 h in data set [9] was 1.1. For the same molecule, the Cave is 27.765 µM in [10] and 2.955 µM in data set [14]. Moreover, the LIMBA logD brain at 8 h in [11] was 1.8. This molecule also displayed an unbound share (fraction unbound) at 5 h in data set [12] of 0.043. The same molecule came in with a 50% inhibitory concentration (IC50) on Monoglyceride lipase of 91 nM. The hepatocyte CLint worked out at 1.9 µL/min/1e6 cells in data set [15] and 8.9 µL/min/1e6 cells in data set [16]. Moreover, the inhibition at 10 µM against CYP3A4 is -195%.

The values are drawn from ChEMBL document CHEMBL6127097, “Structure-Guided Discovery of cis-Hexahydro-pyrido-oxazinones as Reversible, Drug-like Monoacylglycerol Lipase Inhibitors” (J Med Chem, 2024).
